Here are results for eleven molecules from ChEMBL document CHEMBL4190259, “Constituents of Polygala flavescens ssp. flavescens and Their Activity as Inhibitors of Human Lactate Dehydrogenase” (J Nat Prod, 2017).

As a reminder, the IC50 is the concentration that gives 50% inhibition. The low end stands for inhibition by little substance, the high end for a need for much substance.

For the test, the target named is L-lactate dehydrogenase A chain (Homo sapiens, UniProt P00338). Put plainly: Inhibition of human liver LDH5 using pyruvate as substrate and NADH as cofactor measured after 15 mins by fluorescence assay. The procedure, abridged: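 Purified human LDH isoform 5, forward reaction (pyruvate to lactate) in 100 mM phosphate buffer pH 7.4 with 200 μM pyruvate and 40 μM NADH. Seven concentrations from 500 to 0.7 μM, each in duplicate, DMSO not above 4%. NADH consumption read by fluorescence (ex 340, em 460 nm) after 15 min. Compound background fluorescence or quenching subtracted. IC50 from concentration–response curves.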
With `C[C@@H]1O[C@@H](OC[C@H]2O[C@@H](Oc3c(-c4ccc(O)c(O)c4)oc4cc(O)cc(O)c4c3=O)[C@H](O[C@@H]3OC[C@](O)(COC(=O)/C=C/c4ccc(O)cc4)[C@H]3O)[C@@H](O)[C@@H]2O)[C@H](O)[C@H](O)[C@H]1O`, the IC50 was greater than 500 µM.

Molecule `C[C@@H]1O[C@@H](OC[C@H]2O[C@@H](Oc3c(-c4ccc(O)c(O)c4)oc4cc(O)cc(O)c4c3=O)[C@H](O[C@@H]3OC[C@](O)(CO)[C@H]3O)[C@@H](O)[C@@H]2O)[C@H](O)[C@H](O)[C@H]1O` registered an IC50 greater than 500 µM.

`CC(=O)O[C@@H]1[C@H](O[C@@H]2OC[C@](O)(CO)[C@H]2O)[C@@H](O[C@@H]2O[C@@H](C)[C@H](O)[C@@H](O)[C@H]2O)[C@H](OC(=O)[C@]23CCC(C)(C)C[C@H]2C2=CC[C@@H]4[C@@]5(C)C[C@H](O)[C@H](O[C@@H]6O[C@H](CO)[C@@H](O)[C@H](O)[C@H]6O)[C@@](C)(C(=O)O)[C@@H]5CC[C@@]4(C)[C@]2(C)CC3)O[C@H]1C` gave an IC50 greater than 500 µM.

Take `C[C@@H]1O[C@@H](OC[C@H]2O[C@@H](Oc3c(-c4ccc(O)c(O)c4)oc4cc(O)cc(O)c4c3=O)[C@H](O)[C@@H](O)[C@@H]2O)[C@H](O)[C@H](O)[C@H]1O` [RUTIN]: the IC50 is greater than 500 µM.

`O=C(OC[C@H]1O[C@@](CO)(O[C@H]2O[C@H](CO)[C@@H](O)[C@H](O[C@@H]3O[C@H](CO)[C@@H](O)[C@H](O)[C@H]3O)[C@H]2O)[C@@H](O)[C@@H]1O)c1ccccc1` displayed an IC50 greater than 500 µM.

Consider `COc1cc(/C=C/C(=O)OC[C@H]2O[C@H](O[C@]3(CO)O[C@H](CO)[C@@H](O)[C@@H]3OC(=O)/C=C/c3cc(OC)c(O)c(OC)c3)[C@H](O)[C@@H](O)[C@@H]2O)cc(OC)c1O`, for which the IC50 amounted to 90.4 µM.

`COc1cc(/C=C/C(=O)OC[C@H]2O[C@H](O[C@]3(CO)O[C@H](CO)[C@@H](O)[C@@H]3OC(=O)/C=C/c3cc(OC)c(O)c(OC)c3)[C@H](O)[C@@H](O[C@@H]3O[C@H](CO)[C@@H](O)[C@H](O)[C@H]3O)[C@@H]2O)cc(OC)c1O` displayed an IC50 of 191 µM.

For the molecule `CC(=O)OC[C@H]1O[C@H](O[C@]2(CO)O[C@H](COC(=O)c3ccccc3)[C@@H](O)[C@@H]2O)[C@H](O)[C@@H](O[C@@H]2O[C@H](CO)[C@@H](O)[C@H](O)[C@H]2O)[C@@H]1O`, the IC50 was greater than 500 µM.

In turn, `COc1cc(/C=C/C(=O)OC[C@@]2(O)CO[C@@H](O[C@H]3[C@H](Oc4c(-c5ccc(O)c(O)c5)oc5cc(O)cc(O)c5c4=O)O[C@H](CO[C@@H]4O[C@@H](C)[C@H](O)[C@@H](O)[C@H]4O)[C@@H](O)[C@@H]3O)[C@@H]2O)cc(OC)c1O` showed an IC50 greater than 500 µM.

Regarding `C[C@@H]1O[C@@H](OC[C@H]2O[C@@H](Oc3c(-c4ccc(O)c(O)c4)oc4cc(O)cc(O)c4c3=O)[C@H](O[C@@H]3OC[C@](O)(COC(=O)c4ccccc4)[C@H]3O)[C@@H](O)[C@@H]2O)[C@H](O)[C@H](O)[C@H]1O`, the IC50 is greater than 500 µM.

Regarding `COc1cc(/C=C/C(=O)OC[C@@]2(O)CO[C@@H](O[C@H]3[C@H](Oc4c(-c5ccc(O)c(O)c5)oc5cc(O)cc(O)c5c4=O)O[C@H](CO[C@@H]4O[C@@H](C)[C@H](O)[C@@H](O)[C@H]4O)[C@@H](O)[C@@H]3O)[C@@H]2O)ccc1O`, the IC50 was greater than 500 µM.
